Hits are enriched below; roughly 4.5% of the tested compounds scored in any of these assays.
OX1R antag-1 = blocks the human orexin 1 receptor; OX1R-expressing cells, FRET antagonist read-out; inhibition, % at 6.6 µM; hit rate 1.8% among 330,000; AID 485270; in the data active = inhibition mostly above about 38%, no sharp cut-off; inactive = mostly below about 40%;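 note: 0% = agonist challenge alone and 100% = reference antagonist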
OX1R antag-2 = human HCRTR1 antagonism | O43613 | CHO/OX1R cells, Fluo-8 calcium fluorescence, orexin A | inhibition, % at 5 µM | hit rate 0.43% among 330,000;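 active = inhibition above its plate's threshold, mean inhibition of all tested compounds on the plate plus 3 SD, cut at about 37% in these data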;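 note: 0% = orexin A challenge wells and 100% = SB-334867-A antagonist wells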
TAAR1 ag = human TAAR1 agonism; Q96RJ0; CHO RD-HGA16 TAAR1, Fluo-8 calcium fluorescence; vehicle wells 0%, saturating PEA agonist 100%; activation, % at 3 µM; hit rate 0.99% among 360,000;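 active = activation above the mean activation of all test compounds in the run plus 3 SD, cut at about 38% in these data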
Target sequence (Q96RJ0 whole entry, looked up): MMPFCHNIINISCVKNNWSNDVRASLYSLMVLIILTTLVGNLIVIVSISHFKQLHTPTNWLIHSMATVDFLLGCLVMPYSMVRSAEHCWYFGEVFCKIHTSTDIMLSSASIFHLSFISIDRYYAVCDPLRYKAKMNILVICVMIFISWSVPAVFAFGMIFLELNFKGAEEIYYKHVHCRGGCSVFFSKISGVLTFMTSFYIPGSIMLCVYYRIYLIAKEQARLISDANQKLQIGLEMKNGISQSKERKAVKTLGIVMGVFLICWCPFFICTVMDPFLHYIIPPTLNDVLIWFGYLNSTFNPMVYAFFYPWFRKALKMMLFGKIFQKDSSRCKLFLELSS
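Test system: RD-HGA16 (CHO) cells co-expressing Gα16 and hTAAR1; dosing: one-point dosing at 3 µM (nominal); timing: 17-24 h seeding, 75 min 37 °C dye, 30 min RT; signal: kinetic Fluo-8 calcium fluorescence; read-out basis: % activation relative to PEA EC100 response; controls: DMSO and PEA EC100; replicates: n 1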
TAAR1 antag = human TAAR1 antagonism; CHO RD-HGA16 TAAR1, Fluo-8 calcium fluorescence, antagonist; Q96RJ0; hit rate 1.5% among 360,000; inhibition, % at 3 µM;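 active = inhibition above a per-plate cutoff, the mean inhibition of test compounds on that plate plus 3 SD, cut at about 49% in these data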;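 note: 0% = DMSO plus EC80 beta-PEA response and 100% = DMSO alone without agonist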
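Test system – hTAAR1-expressing CHO RD-HGA16 cells, Gα16-coupled · Also added – β-PEA at EC80 concentration, post-compound challenge · Compound – 3 µM, single point · Incubation – dye loading 75 min at 37 °C, then 30 min room temperature · Measured by – Fluo-8 intracellular calcium dye fluorescence, real-time kinetic reads · Benchmarks – vehicle and agonist controls · Replicates – singlicate, one well per test compound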
CHO parental Ca = signal in parental CHO cells, OX1R antagonist counter-screen. inhibition, % at 5.6 µM. hit rate 0.63% among 330,000. parental CHO-K1, ATP-induced calcium, Fluo-8 fluorescence;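 active = inhibition above that plate's mean sample inhibition plus 3 SD, cut at about 26% in these data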;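 note: 0% = ATP-challenged DMSO wells and 100% = DMSO wells without ATP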
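Material: parental CHO cells / Compound: single nominal dose of 5.6 µM per compound / Signal: Fluo-8 fluorescence / Replicates: singlicate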
GPR7 antag = human neuropeptides B/W receptor 1 antagonism; P48145; GPR7-expressing cells, fluorescence antagonist assay; inhibition, % at 4.4 µM; hit rate 1.1% among 290,000; in the data active = inhibition above about 16%, passing the limit was not always enough;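 note: cells stimulated with the agonist NPW; 0% = agonist with vehicle and 100% = vehicle without agonist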
Target sequence (P48145 whole entry, looked up): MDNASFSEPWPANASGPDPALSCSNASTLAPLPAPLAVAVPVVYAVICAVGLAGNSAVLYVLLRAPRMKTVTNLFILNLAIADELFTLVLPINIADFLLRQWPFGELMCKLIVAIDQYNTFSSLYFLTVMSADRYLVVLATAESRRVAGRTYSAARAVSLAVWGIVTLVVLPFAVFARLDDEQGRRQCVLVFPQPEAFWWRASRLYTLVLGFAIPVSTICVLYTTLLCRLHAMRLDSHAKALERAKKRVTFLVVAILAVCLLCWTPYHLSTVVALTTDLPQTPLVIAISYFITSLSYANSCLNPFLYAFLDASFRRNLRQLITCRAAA
GPR7 antag conf = human GPR7 antagonism, confirmation assay; shares compounds with GPR7 antag; GPR7-expressing cells, calcium fluorescence antagonist mode; inhibition, % at 4.4 µM; hit rate 52% among 2,400; AID 1952; in the data active = inhibition above about 24%;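 note: stimulated with the GPR7 agonist NPW; 0% = agonist plus vehicle and 100% = vehicle alone without agonist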
MCHR1 antagonist = MCHR1 (human) antagonism in GPR7 counter-screen | shares compounds with GPR7 antag | MCHR1-expressing cells, fluorescence antagonist assay | inhibition, % at 4.4 µM | hit rate 62% among 2,400 | AID 2148; in the data active = inhibition above about 22%;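 note: 0% = vehicle with agonist and 100% = vehicle without agonist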
Numbers without * were called inactive; nt = no result shown.

SMILES | OX1R antag-1 | OX1R antag-2 | TAAR1 ag | TAAR1 antag | CHO parental Ca | GPR7 antag | GPR7 antag conf | MCHR1 antagonist
CCOC(=O)C1Nc2ccc(C(F)(F)F)cc2C2c3ccccc3CC12 (stereo unspecified) | 12 | -13 | 8 | -1 | -4 | nt | nt | nt
C#CCOCCOCCOCCNc1nc(N2CCN(C(=O)[C@H](Cc3cc4ccccc4[nH]3)n3cc([C@@H](N)CC(C)C)nn3)CC2)nc(N2CCN(C(=O)[C@H](Cc3cc4ccccc4[nH]3)n3cc([C@@H](N)CC(C)C)nn3)CC2)n1 | 14 | -5 | nt | nt | -10 | 79* | 54* | 33*
Nn1c(SCc2nc3ccccc3[nH]2)nnc1C1CCCCC1 | 8 | -27 | 6 | 10 | -16 | 22* | 13 | -3
O=c1c2ccccc2sc2ccccc12 | nt | nt | 0 | -31 | nt | nt | nt | nt
O=C1NC(=O)/C(=C/c2ccc(-c3cc(C(=O)O)ccc3Cl)o2)S1 | 3 | -10 | 5 | -6 | -3 | 2 | nt | nt
Cc1ccc(C(=O)NCCN2C3=NC[C@@H](Cc4ccccc4)N3C[C@H]2Cc2ccc(O)cc2)cc1Br | 14 | -19 | 11 | 10 | -19 | 49* | 53* | 48*
COc1ccccc1C(=O)Nc1sc2c(c1C#N)CCC2 | 19 | 19 | nt | nt | -9 | 17 | nt | nt
C[C@H](CO)N1C[C@H](C)[C@@H](CN(C)C(=O)C2CCOCC2)Oc2ncc(Br)cc2C1=O | nt | nt | 0 | -11 | nt | nt | nt | nt
CCOc1ccc(S(=O)(=O)NCC(=O)OCc2nnc(-c3ccccc3)o2)cc1 | 7 | -12 | 0 | -13 | -18 | nt | nt | nt
CC(=O)c1ccc(N=Nc2c(C)[nH][nH]c2=O)cc1 | 43 | -11 | 4 | -5 | -29 | nt | nt | nt
NC(=S)N/N=C/c1c(O)ccc2ccccc12 | 17 | -2 | 3 | -10 | 8 | 23* | 1 | -1
Cn1nnnc1SCC(=O)Nc1ccc(Oc2ccccc2)cc1 | 25 | -14 | 1 | 9 | 2 | 22* | 14 | 18
COc1ccc(NCc2n[nH]c(=O)c3ccccc23)cc1 | 16 | -8 | 1 | -3 | -10 | -7 | nt | nt
CCOc1cc(CN2CCCC(N3CCc4ccccc4C3)C2)ccc1O (stereo unspecified) | nt | nt | 3 | -5 | nt | 1 | nt | nt
CC(=O)c1cccc(NC(=O)c2ccc(NC(=O)CCS(=O)(=O)c3cccs3)cc2)c1 | 4 | -20 | 8 | 52* | -18 | -15 | nt | nt
COc1ccccc1CC(=O)Nc1ccc2c(c1)C(=O)NC2=O | 17 | 0 | 1 | 3 | 4 | 33* | 23 | 16
Cc1cc2c3c([nH]c2cc1S(=O)(=O)NCCCOC(C)C)CC(C)(C)CC3=O | -5 | -12 | 1 | -12 | -13 | -20 | nt | nt
CC(NCc1cc(Br)ccc1OCC(N)=O)C12CC3CC(CC(C3)C1)C2 (stereo unspecified) | 3 | -49 | 27 | 33 | -27 | 27* | 28* | 35*
CC(=O)c1ccc(N2CCN(C(=O)c3cccc(Oc4ccccc4)c3)CC2)cc1 | 18 | 10 | 5 | 40 | 12 | 23* | 34* | 53*
CC(C)Oc1ccc(S(=O)(=O)N2CCOCC2)cc1NC(=O)c1ccc(N2CCCC2=O)cc1 | 34 | -22 | 2 | -10 | -23 | -10 | nt | nt
COc1ccc(C(=O)/C=C/Nc2ccc(NC(C)=O)cc2)cc1OC | 14 | -14 | 3 | 4 | -18 | -6 | nt | nt
C[C@@H]1CN([C@@H](C)CO)C(=O)CCCn2cc(nn2)CO[C@H]1CN(C)C(=O)Nc1ccnc(N2CCOCC2)c1 | nt | nt | 3 | -28 | nt | nt | nt | nt
Cc1ccc(SCCNC(=S)Nc2cc(C)ccc2C)cc1 | 27 | 25 | 0 | 33 | 31 | -16 | nt | nt
CCOCCCNC(=S)N1C2CCC1CC(NC(=O)Nc1ccc(C(=O)OCC)cc1)C2 (stereo unspecified) | 28 | -7 | 3 | -38 | -13 | 26* | -7 | 2
COc1ccc(CNC(=O)CN(c2ccccc2OC)S(=O)(=O)c2cccs2)cc1 | 12 | -5 | 11 | 46 | -10 | nt | nt | nt
SMILES | OX1R antag-1 | OX1R antag-2 | TAAR1 ag | TAAR1 antag | CHO parental Ca | GPR7 antag | GPR7 antag conf | MCHR1 antagonist
COc1ccc(C(=O)Nc2ccnn2C2CCN(Cc3ccccn3)CC2)cc1 | -2 | 5 | 0 | -3 | -11 | -21 | nt | nt
CN1C(=O)C(=C2CCCCCC2)SC1=S | 32 | -10 | 16 | -20 | -18 | 31* | -6 | -3
Cc1ccc2nc(N(CCCN(C)C)C(=O)c3ccc(S(=O)(=O)N4CCc5ccccc5C4)cc3)sc2c1 | 12 | -19 | 45* | 7 | -15 | 32* | 44* | 33*
COC(=O)Nc1ccc(SCC(=O)c2cccc([N+](=O)[O-])c2)cc1 | 0 | -8 | 1 | 28 | 8 | 23* | 20 | 60*
Cc1ccc(-c2nnc(N3CCN(c4ccccn4)CC3)c3ccccc23)cc1 | 11 | -23 | 8 | 42 | 14 | -1 | nt | nt
COCc1c(C(=O)OCC(=O)N2CCCC2=O)oc2ccccc12 | 4 | -12 | 3 | -20 | -19 | nt | nt | nt
C#CCNC(=O)C[C@H]1C[C@@]2(C(=O)OC)C(=C[C@H](C(C)(C)C)O[C@@H]2C)N(Cc2ccccc2)C1=O | nt | nt | -1 | -1 | nt | nt | nt | nt
Cc1ccc(CC(=O)Nc2ccncc2)cc1 | 12 | -3 | 6 | 12 | 22 | 33* | 2 | 40*
O=c1[nH]c2cc3c(cc2cc1CN(Cc1ccco1)C(=S)NCCCN1CCOCC1)OCCO3 | 6 | -40 | 0 | 11 | -15 | 100* | 4 | -3
O=[N+]([O-])c1ccc(N2CCN(c3ccc(F)cc3)CC2)cc1 | 5 | 10 | -1 | 13 | 18 | 44* | 23 | 37*
COc1ccc(C(=O)OCC(=O)c2ccc3c(c2)NC(=O)CO3)cc1S(=O)(=O)N1CCOCC1 | 3 | -8 | 8 | 27 | -18 | nt | nt | nt
COC(=O)C1=C(C)N(Cc2cccc(C(F)(F)F)c2)C(=NCc2cc(OC)c(OC)c(OC)c2)NC1c1ccccc1C(F)(F)F (stereo unspecified) | nt | nt | 3 | 6 | nt | nt | nt | nt

Compound activity: PubChem, The Scripps Research Institute Molecular Screening Center
